From ChEMBL document CHEMBL1124873, “Cytotoxicity and antitumor activity of bis(platinum) complexes. A novel class of platinum complexes active in cell lines resistant to both cisplatin and 1,2-diaminocyclohexane complexes” (1990)
Several values for one entry are separate records, joined by “and”; a condition that tells them apart may be missing. Equal entries are not always repeated.

What was measured:
[1] = test system: Mus musculus; test: Antitumor activity against L1210 leukemia was determined at 5 mg/kg dose given on 1, 5, 9 days after tumor implantation in mice; assay type: functional, organism-based; parameters: dose 5 mg/kg
How it was run: (§1)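 Male BDF1 mice (18–20 g) inoculated ip with 10^6 L1210/0 or P388 ascites leukemia cells on day 0. Test compound given ip on days 1, 5 and 9; dosing stopped after two doses if over half of the animals had died by day 9. Deaths recorded over 60 days. %T/C = mean survival of treated mice that died ÷ mean survival of untreated tumour-bearing controls. Long-term survivors also counted.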

[2] = test system: Mus musculus; test: Antitumor activity against P388 leukemia was determined at 5 mg/kg dose given on 1, 5, 9 days after tumor implantation in mice; assay type: functional, organism-based; parameters: dose 5 mg/kg; how it was run: as §1
[3] = test system: L1210; test: In vitro cytotoxicity in L1210 leukemia resistant to cisplatin; assay type: functional, Mus musculus; conditions: read-out: ID50 (the source's name)
How it was run: (§2)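 L1210 murine leukaemia (sensitive, 40–60-fold DDP-resistant, or 30-fold [Pt(R,R-dach)SO4]-resistant) grown in suspension in McCoy's 5A with 5% horse serum and glutamine. Cells at 5 × 10^4/mL exposed 72 h to 0.01–10 μg/mL (final) compound, from DMF stock diluted in saline (≤0.5% DMF) or water for malonates. Cells Coulter-counted; ID50 from % growth inhibition.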

[4] = test system: L1210; test: In vitro cytotoxicity in L1210 leukemia sensitive to cisplatin; assay type: functional, Mus musculus; conditions: read-out: ID50 (the source's name); how it was run: as §2

With CISPLATIN the T/C [1] was 210% and the T/C [2] was 170%.

`CC(C)(N)CCC(C)(C)N` was tested, and the IC50 ([3]; Mus musculus, L1210) was 9.09 µM, the IC50 [3] was 5.53 µM and the IC50 [4] was 6.2 µM and 0.98 µM.
